From publication PMC12541606 (Acta Pharmaceutica Sinica. B, 2025)
Numbered stars: 1 amine (or outer) side, 2 acyl side, 3 side chain; on linkers, the order of the positions; unused ones are H or OH. Bridge positions count the residues as written; N and C are the ends. Square brackets hold non-standard residues; d marks the D form. Peptide text beside a SMILES is read from it. I, II: the chains in the order shown. * marks the point of attachment. X1 = O=C([C@H](CCCCn1nnc2c1-c1ccccc1N([*:3])Cc1ccccc1-2)N[*:1])[*:2]; Dolaproine = CO[C@@H]([C@@H]1CCCN1)[C@@H](C)C(=O)O; Tyr(SO2F) = N[C@@H](Cc1ccc(OS(=O)(=O)F)cc1)C(=O)O; Dil = CC[C@H](C)[C@H](NC)[C@@H](CC(=O)O)OC; PABC = O=C(OCc1ccc(N[*:1])cc1)[*:2]; X2 = C[C@@H](N*)[C@@H](O)c1ccccc1; Cit = NC(=O)NCCC[C@H](N)C(=O)O; Suc = O=C(CCC(=O)[*:2])[*:1]; NMeV = CN[C@H](C(=O)O)C(C)C; AEEA = NCCOCCOCC(=O)O

Experiments:
Assay type in all cases: cell-based
[1] = tested on: tubulin; assay: Immunofluorescent imaging of tubulin organization; settings: MDA-MB-468 cells, 0 to 10 μmol/L, 24 h
[2] = tested on: MDA-MB-468 cells; assay: Cell viability test; settings: 72 h, CCK-8
[3] = tested on: caspase-3; assay: Western blotting of cleaved caspase-3; settings: MDA-MB-468 cells, 24 h, 37 °C
Method in brief: (§1)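 MDA-MB-468 cells were seeded and grown 24 h at 37 °C, 5% CO2. PDC test compound was diluted from a 20 mmol/L stock to final 0, 0.1, 0.5, 1, 5 and 10 μmol/L and applied for 24 h. Cells were lysed in RIPA buffer with protease inhibitors and run on SDS-PAGE. Blots were probed for caspase-3, cleaved caspase-3, PARP and β-actin, detected by ECL and quantified by densitometry.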

[4] = tested on: poly ADP-ribose polymerase (PARP); assay: Western blotting of cleaved PARP; settings: MDA-MB-468 cells, 24 h, 37 °C
Method in brief: as §1

SMILES	tubulin signal (in words) [1]	area under the dose-response curve (AUC) [2]	cleavage product of caspase-3, fold relative to untreated controls [3]	cleavage product of PARP, fold relative to untreated controls [4]
CC[C@H](C)[C@@H]([C@@H](CC(=O)N1CCC[C@H]1[C@H](OC)[C@@H](C)C(=O)N[C@H](C)[C@@H](O)c1ccccc1)OC)N(C)C(=O)[C@@H](NC(=O)[C@H](C(C)C)N(C)C(=O)OCc1ccc(NC(=O)[C@H](CCCNC(N)=O)NC(=O)[C@@H](NC(=O)CCC(=O)N2Cc3ccccc3-c3nnn(CCCC[C@H](NC(=O)COCCOCCNC(=O)COCCOCCNC(=O)[C@@H]4CSCC(=O)N[C@H](Cc5ccccc5)C(=O)N[C@@H](Cc5ccc(OS(=O)(=O)F)cc5)C(=O)N[C@@H](CC(N)=O)C(=O)N[C@@H](C)C(=O)N[C@@H](Cc5ccccc5)C(=O)N5CCC[C@H]5C(=O)N[C@@H](C(C)C)C(=O)N[C@@H](CCCNC(=N)N)C(=O)N[C@@H](Cc5ccc(O)cc5)C(=O)N[C@@H](CC(C)C)C(=O)N[C@@H](CCCCN)C(=O)N[C@@H](CCCCN)C(=O)N[C@@H](Cc5c[nH]c6ccccc56)C(=O)N4)C(N)=O)c3-c3ccccc32)C(C)C)cc1)C(C)C [CP-N1-MMAE] (I: {CH2CO}-[dF][Tyr(SO2F)]NAFPVRYLKKWC[AEEA][AEEA][X1]-NH2 / II: V[Cit][PABC][NMeV]V[Dil][Dolaproine]-X2; linker I:17-II:N via Suc; thioether I:N-I:14)	progressive, concentration-dependent reduction in tubulin signal	173.3	5 fold	1.5 fold
CC[C@H](C)[C@@H]([C@@H](CC(=O)N1CCC[C@H]1[C@H](OC)[C@@H](C)C(=O)N[C@H](C)[C@@H](O)c1ccccc1)OC)N(C)C(=O)[C@@H](NC(=O)[C@H](C(C)C)N(C)C(=O)OCc1ccc(NC(=O)[C@H](CCCNC(N)=O)NC(=O)[C@@H](NC(=O)CCC(=O)N2Cc3ccccc3-c3nnn(CCCC[C@H](NC(=O)COCCOCCNC(=O)COCCOCCNC(=O)[C@@H]4CSCC(=O)N[C@H](Cc5ccccc5)C(=O)N[C@@H](Cc5ccc(OS(=O)(=O)F)cc5)C(=O)N[C@@H](CC(N)=O)C(=O)N[C@@H](C)C(=O)N[C@@H](Cc5ccccc5)C(=O)N5CCC[C@H]5C(=O)N[C@@H](C(C)C)C(=O)N[C@@H](CCCNC(=N)N)C(=O)N[C@@H](Cc5ccc(O)cc5)C(=O)N[C@@H](CC(C)C)C(=O)N[C@@H](CCCCN)C(=O)N[C@@H](CCCNC(=N)N)C(=O)N[C@@H](Cc5c[nH]c6ccccc56)C(=O)N4)C(N)=O)c3-c3ccccc32)C(C)C)cc1)C(C)C [CP-N9-MMAE] (I: {CH2CO}-[dF][Tyr(SO2F)]NAFPVRYLKRWC[AEEA][AEEA][X1]-NH2 / II: V[Cit][PABC][NMeV]V[Dil][Dolaproine]-X2; linker I:17-II:N via Suc; thioether I:N-I:14)	progressive, concentration-dependent reduction in tubulin signal	215.2		
CC[C@H](C)[C@@H]([C@@H](CC(=O)N1CCC[C@H]1[C@H](OC)[C@@H](C)C(=O)N[C@H](C)[C@@H](O)c1ccccc1)OC)N(C)C(=O)[C@@H](NC(=O)[C@H](C(C)C)N(C)C(=O)OCc1ccc(NC(=O)[C@H](CCCNC(N)=O)NC(=O)[C@@H](NC(=O)CCC(=O)N2Cc3ccccc3-c3nnn(CCCC[C@H](NC(=O)COCCOCCNC(=O)COCCOCCNC(=O)[C@@H]4CSCC(=O)N[C@H](Cc5ccccc5)C(=O)NCC(=O)N[C@@H](CC(=O)O)C(=O)N[C@@H](Cc5ccccc5)C(=O)N[C@@H]([C@@H](C)CC)C(=O)N[C@@H](CCCNC(=N)N)C(=O)N[C@@H](CCCNC(=N)N)C(=O)N[C@@H](CC(C)C)C(=O)N[C@@H](C(C)C)C(=O)N5CCC[C@H]5C(=O)N[C@@H](CCCNC(=N)N)C(=O)N[C@@H](CC(C)C)C(=O)N4)C(N)=O)c3-c3ccccc32)C(C)C)cc1)C(C)C [NP-N7-MMAE] (I: {CH2CO}-[dF]GDFIRRLVPRLC[AEEA][AEEA][X1]-NH2 / II: V[Cit][PABC][NMeV]V[Dil][Dolaproine]-X2; linker I:16-II:N via Suc; thioether I:N-I:13)	progressive, concentration-dependent reduction in tubulin signal	433.7		
